The results in this text go back to ChEMBL document CHEMBL3393041, “Denhaminols A-H, dihydro-β-agarofurans from the endemic Australian rainforest plant Denhamia celastroides” (J Nat Prod, 2015).

Common to all, as to format: functional, cell-based
Experiment [1] relates to LNCaP. The experiment in a line: Antiproliferative activity against human LNCAP cells assessed as change in cell morphology at 10 to 100 uM measured up to 96 hrs by live-cell imaging method. Summed up: (§1)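 LNCaP cells (ATCC) grown in phenol-red-free RPMI-1640 with 5% FBS at 37 °C, 5% CO2, kept in log phase. Cells seeded 4000/well for 24 h, then treated with compounds in DMSO diluted in medium (DMSO ≤0.4%). Plates imaged every 2 h for 96 h by IncuCyte live-cell imaging; growth read as confluence; morphology recorded from the images. DMSO as vehicle control.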

The test system of experiment [2] is LNCaP. The experiment in a line: Reduction in phosphatidylcholine content in human LNCAP cells at 25 uM after 72 hrs by nile red staining based fluorescence microscopy. Summed up: (§2)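 LNCaP cells were seeded at 3000/well on poly-L-ornithine-coated plates in phenol-red-free RPMI-1640 with 5% FBS for 48 h, then treated for 72 h. Cells were fixed in 4% paraformaldehyde for 20 min on ice and stained 20 min at RT in PBS with 1.0 μg/mL DAPI and 0.25 μg/mL Nile Red. Mean fluorescence was measured for neutral lipids (Cy3) and phospholipids (Cy5) in ~300 cells at 10×. Analysis used one-way ANOVA with Dunnett's test. DMSO was the negative control and TOFA the positive control. Duplicate points; three independent experiments.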

For experiment [3], the system named is LNCaP. The experiment in a line: Reduction in phosphatidylserine content in human LNCAP cells at 25 uM after 72 hrs by nile red staining based fluorescence microscopy. In short, it runs like this:
as §2

The subject of experiment [4] is LNCaP. The experiment in a line: Reduction in phosphatidylethanolamine content in human LNCAP cells at 25 uM after 72 hrs by nile red staining based fluorescence microscopy. Summed up:
as §2

For experiment [5], the system named is LNCaP. The experiment in a line: Antiproliferative activity against human LNCAP cells assessed as enlargement, granulation and cell burst at 10 to 100 uM by live-cell imaging method. Particulars: TDE = time-dependent effect. In short, it runs like this:
as §1

The test system of experiment [6] is LNCaP. The experiment in a line: Growth inhibition of human LNCAP cells after 72 hrs by Alamar Blue assay. In short, it runs like this:
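LNCaP cells in phenol-red-free RPMI-1640 with 5% FBS were seeded 4000/well for 24 h, then treated with compounds diluted from DMSO into medium (DMSO ≤0.4%). Metabolic activity was read by AlamarBlue endpoint after 72 h. IC50 was calculated at 72 h. DMSO served as negative control and doxorubicin as positive control. Triplicate points; three independent experiments.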

The subject of experiment [7] is LNCaP. The experiment in a line: Antiproliferative activity against human LNCAP cells assessed as enlargement, granulation and cell burst measured every 2 hrs for 96 hrs by live-cell imaging method. Summed up: as §1
Experiment [8] concerns LNCaP. The experiment in a line: Reduction in fatty acid content in human LNCAP cells at 10 uM after 72 hrs by nile red staining based fluorescence microscopy. In short, it runs like this: as §2
Experiment [9] deals with LNCaP. The experiment in a line: Reduction in sterol content in human LNCAP cells at 10 uM after 72 hrs by nile red staining based fluorescence microscopy. In short, it runs like this: as §2
Experiment [10] relates to LNCaP. The experiment in a line: Reduction in phosphatidylserine content in human LNCAP cells at 10 uM after 72 hrs by nile red staining based fluorescence microscopy. In short, it runs like this: as §2
Experiment [11] relates to LNCaP. The experiment in a line: Reduction in phosphatidylethanolamine content in human LNCAP cells at 10 uM after 72 hrs by nile red staining based fluorescence microscopy. Summed up: as §2
In experiment [12] the test system is LNCaP. The experiment in a line: Reduction in phosphatidylcholine content in human LNCAP cells at 10 uM after 72 hrs by nile red staining based fluorescence microscopy. Summed up:
as §2

In experiment [13] the test system is LNCaP. The experiment in a line: Reduction in triglyceride content in human LNCAP cells at 10 uM after 72 hrs by nile red staining based fluorescence microscopy. In short, it runs like this:
as §2

The test system of experiment [14] is LNCaP. The experiment in a line: Reduction in fatty acid content in human LNCAP cells at 60 uM after 72 hrs by nile red staining based fluorescence microscopy. In short, it runs like this: as §2
Experiment [15] has as its system LNCaP. The experiment in a line: Reduction in phosphatidylethanolamine content in human LNCAP cells at 60 uM after 72 hrs by nile red staining based fluorescence microscopy. Summed up: as §2
The test system of experiment [16] is LNCaP. The experiment in a line: Reduction in phosphatidylcholine content in human LNCAP cells at 60 uM after 72 hrs by nile red staining based fluorescence microscopy. Summed up: as §2
Experiment [17] deals with LNCaP. The experiment in a line: Reduction in phosphatidylserine content in human LNCAP cells at 60 uM after 72 hrs by nile red staining based fluorescence microscopy. In short, it runs like this:
as §2

In experiment [18] the test system is LNCaP. The experiment in a line: Reduction in triglyceride content in human LNCAP cells at 60 uM after 72 hrs by nile red staining based fluorescence microscopy. Summed up:
as §2

For experiment [19], the system named is LNCaP. The experiment in a line: Reduction in sterol content in human LNCAP cells at 60 uM after 72 hrs by nile red staining based fluorescence microscopy. In short, it runs like this:
as §2

Active and inactive are the calls of the source. The calls are words filed in the database; no cut-off is given here.

For `C/C=C(\C)C(=O)OCC1(C)O[C@]23[C@H](OC(C)=O)[C@H]1[C@H](O)[C@H](OC(=O)/C=C/c1ccccc1)[C@]2(C)[C@@H](OC(=O)COC(C)=O)CC[C@]3(C)O` (stereo partly specified), the outcome in the experiment with LNCaP [1], in the experiment with LNCaP [2], with LNCaP [3] and with LNCaP [4] was Active. In addition, the Activity entry was “tde” with LNCaP [5] and “Dose-dependent effect” in the experiment on LNCaP [7]. For the same molecule, in the experiment with LNCaP [6], the 50% inhibitory concentration (IC50) is > 10 µM.
For `CC(=O)OCC(=O)O[C@H]1CC[C@](C)(O)[C@]23OC(C)(COC(=O)c4ccccc4)[C@H]([C@H](O)[C@H](OC(=O)/C=C/c4ccccc4)[C@]12C)[C@H]3OC(C)=O` (stereo partly specified), the IC50 in the experiment with LNCaP [6] was > 10 µM.
Take `CCCCCCCCCCCCCCOc1ccc(C(=O)O)o1`: the outcome in the experiment on LNCaP [8], with LNCaP [9], in the experiment on LNCaP [10], in the experiment on LNCaP [11], with LNCaP [12] and with LNCaP [13] was Active.
Regarding `CC(=O)OC[C@@]12[C@@H](OC(C)=O)CC[C@](C)(O)[C@]13OC(C)(COC(=O)c1ccccc1)[C@H](C[C@@H]2OC(=O)/C=C/c1ccccc1)[C@H]3OC(C)=O` (stereo partly specified), in the experiment with LNCaP [6], the IC50 is > 10 µM.
Turning to `CC(=O)OC[C@@]12[C@@H](OC(C)=O)CC[C@](C)(O)[C@]13OC(C)(C)[C@H](C[C@@H]2OC(=O)/C=C/c1ccccc1)[C@H]3O`, the IC50 in the experiment with LNCaP [6] is > 10 µM.
Regarding `CC(=O)OC[C@@]12[C@@H](OC(C)=O)CC[C@](C)(O)[C@]13OC(C)(COC(=O)c1ccccc1)[C@H](C[C@@H]2OC(=O)/C=C/c1ccccc1)[C@H]3O` (stereo partly specified), in the experiment on LNCaP [6], the IC50 was > 10 µM.
With `CC(=O)OC[C@@]12[C@@H](OC(C)=O)CC[C@](C)(O)[C@]13OC(C)(C)[C@H]([C@H](O)[C@@H]2OC(=O)/C=C/c1ccccc1)[C@H]3OC(C)=O`, the half-inhibitory concentration (IC50) in the experiment with LNCaP [6] is > 10 µM.
On to `CC(=O)OC[C@@]12[C@@H](OC(C)=O)CC[C@](C)(O)[C@]13OC(C)(C)[C@H](C[C@@H]2OC(=O)/C=C/c1ccccc1)[C@H]3OC(C)=O`, for which the outcome in the experiment with LNCaP [14], in the experiment with LNCaP [15], in the experiment on LNCaP [16], with LNCaP [17], in the experiment with LNCaP [18] and in the experiment with LNCaP [19] was Active. Further, the IC50 in the experiment on LNCaP [6] is > 10 µM.
As for `C/C=C(\C)C(=O)OCC1(C)O[C@]23[C@H](OC(C)=O)[C@H]1C[C@H](OC(=O)/C=C/c1ccccc1)[C@]2(COC(C)=O)[C@@H](OC(=O)COC(C)=O)CC[C@]3(C)O` (stereo partly specified), in the experiment on LNCaP [6], the IC50 is > 10 µM.
